Data published in ChEMBL document CHEMBL1153170, “Novel imidazolopyrimidines as dual PI3-Kinase/mTOR inhibitors” (Bioorg Med Chem Lett, 2010).
Activity calls are given as the source filed them. The calls are words filed in the database; no cut-off is given here.

Legend:
[1] = target: T1, Phosphatidylinositol 4,5-bisphosphate 3-kinase catalytic subunit alpha isoform (Homo sapiens, UniProt P42336); assay: Inhibition of PI3Kalpha
[2] = target: Phosphatidylinositol 4,5-bisphosphate 3-kinase catalytic subunit gamma isoform (Homo sapiens, UniProt P48736); assay: Inhibition of PI3Kgamma
[3] = target: Serine/threonine-protein kinase mTOR (Homo sapiens, UniProt P42345); assay: Inhibition of mTOR
MDA-MB-361 = assay: Growth inhibition of human MDA-MB-361 cells after 72 hrs by celltiter assay; format: functional, cell-based; details: MDA-MB-361, 72 h
In short: (§1)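 Cells from ATCC, maintained at 37 °C, 5% CO2 in growth medium with 10% fetal calf serum plus penicillin/streptomycin. Seeding density set per line's growth characteristics; 96-well format. Viable cells quantified by CellTiter 96 aqueous non-radioactive colorimetric proliferation assay after 72 h compound exposure.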

[4] = Growth inhibition of human PC3MM2 cells after 72 hrs by celltiter assay; format: functional, cell-based; details: PC3MM2, 72 h; in short: as §1
[5] = target: T1, Phosphatidylinositol 4,5-bisphosphate 3-kinase catalytic subunit alpha isoform; assay: Inhibition of PI3Kalpha in human MDA-MB-361 cells assessed as reduction of phosphorylated Akt (T308) level after 4 hrs by Western blotting; format: cell-based
In short: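 Cells seeded 24 h before 4 h compound exposure in complete growth medium, washed with cold PBS, lysed in Tris-HCl pH 7.5/NaCl/EDTA/EGTA/Triton buffer with phosphatase and protease inhibitors. Lysates resolved by SDS-PAGE, blotted to nitrocellulose, probed for phospho-Akt T308, total Akt, actin; HRP secondary, chemiluminescent detection.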

[6] = target: T1, Phosphatidylinositol 4,5-bisphosphate 3-kinase catalytic subunit alpha isoform; details: MDA-MB-361, 10 to 30 uM

T1 sequence (P42336 whole entry, canonical isoform): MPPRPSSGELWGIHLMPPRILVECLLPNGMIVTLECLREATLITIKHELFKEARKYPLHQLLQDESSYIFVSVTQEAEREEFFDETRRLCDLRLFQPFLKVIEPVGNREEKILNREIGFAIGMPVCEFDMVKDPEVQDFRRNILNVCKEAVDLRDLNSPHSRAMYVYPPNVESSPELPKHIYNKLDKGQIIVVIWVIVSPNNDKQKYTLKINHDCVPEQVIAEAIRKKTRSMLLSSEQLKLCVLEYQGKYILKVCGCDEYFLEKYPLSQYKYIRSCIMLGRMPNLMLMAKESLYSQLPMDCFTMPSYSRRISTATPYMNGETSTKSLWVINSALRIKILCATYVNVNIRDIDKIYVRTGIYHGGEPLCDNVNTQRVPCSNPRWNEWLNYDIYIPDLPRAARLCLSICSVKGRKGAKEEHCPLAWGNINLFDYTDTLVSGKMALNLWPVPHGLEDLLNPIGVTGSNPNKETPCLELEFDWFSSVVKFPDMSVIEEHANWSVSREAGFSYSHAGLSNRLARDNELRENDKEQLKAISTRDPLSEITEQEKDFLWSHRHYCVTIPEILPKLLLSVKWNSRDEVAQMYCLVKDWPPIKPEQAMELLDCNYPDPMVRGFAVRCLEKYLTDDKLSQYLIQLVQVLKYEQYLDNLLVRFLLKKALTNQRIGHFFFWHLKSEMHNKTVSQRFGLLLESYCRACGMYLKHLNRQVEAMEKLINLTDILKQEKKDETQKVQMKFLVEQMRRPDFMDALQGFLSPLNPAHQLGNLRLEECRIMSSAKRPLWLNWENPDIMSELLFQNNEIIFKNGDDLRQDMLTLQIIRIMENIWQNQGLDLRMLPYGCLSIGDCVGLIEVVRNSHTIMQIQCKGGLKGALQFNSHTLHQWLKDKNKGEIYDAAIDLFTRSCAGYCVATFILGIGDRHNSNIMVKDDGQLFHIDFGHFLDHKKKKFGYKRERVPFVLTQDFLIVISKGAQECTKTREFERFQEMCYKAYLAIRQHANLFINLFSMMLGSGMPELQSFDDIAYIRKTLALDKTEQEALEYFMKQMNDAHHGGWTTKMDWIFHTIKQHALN
Sequence of Phosphatidylinositol 4,5-bisphosphate 3-kinase catalytic subunit gamma isoform (P48736 whole entry, canonical isoform): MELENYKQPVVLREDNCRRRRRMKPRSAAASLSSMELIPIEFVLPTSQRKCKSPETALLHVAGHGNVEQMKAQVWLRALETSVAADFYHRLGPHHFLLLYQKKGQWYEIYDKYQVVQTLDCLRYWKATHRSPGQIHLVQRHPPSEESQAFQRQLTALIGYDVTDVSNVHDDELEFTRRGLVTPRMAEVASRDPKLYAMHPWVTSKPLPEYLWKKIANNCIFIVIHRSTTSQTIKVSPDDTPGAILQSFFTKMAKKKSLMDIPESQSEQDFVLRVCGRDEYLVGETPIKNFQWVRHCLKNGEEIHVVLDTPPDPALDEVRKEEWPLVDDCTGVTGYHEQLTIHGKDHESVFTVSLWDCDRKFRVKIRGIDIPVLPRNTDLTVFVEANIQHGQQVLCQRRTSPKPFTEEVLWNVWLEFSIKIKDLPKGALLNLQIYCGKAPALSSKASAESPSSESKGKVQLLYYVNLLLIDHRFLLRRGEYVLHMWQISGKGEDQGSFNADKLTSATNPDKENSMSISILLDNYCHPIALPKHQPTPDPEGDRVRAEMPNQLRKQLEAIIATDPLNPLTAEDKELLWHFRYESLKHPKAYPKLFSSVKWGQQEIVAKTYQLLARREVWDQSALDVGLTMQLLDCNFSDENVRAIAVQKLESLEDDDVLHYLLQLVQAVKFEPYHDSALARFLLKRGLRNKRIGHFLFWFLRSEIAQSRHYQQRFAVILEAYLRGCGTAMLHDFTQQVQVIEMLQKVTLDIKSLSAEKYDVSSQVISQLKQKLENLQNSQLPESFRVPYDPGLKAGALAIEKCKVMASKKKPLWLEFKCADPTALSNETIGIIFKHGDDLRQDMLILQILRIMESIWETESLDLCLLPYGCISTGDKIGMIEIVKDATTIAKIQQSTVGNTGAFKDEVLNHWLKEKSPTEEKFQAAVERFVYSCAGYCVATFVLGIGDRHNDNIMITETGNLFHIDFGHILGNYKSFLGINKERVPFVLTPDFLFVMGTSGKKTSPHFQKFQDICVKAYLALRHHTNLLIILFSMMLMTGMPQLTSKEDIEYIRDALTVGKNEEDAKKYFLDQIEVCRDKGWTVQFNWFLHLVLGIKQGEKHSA

SMILES	IC50 [1] [nM]	IC50 [2] [nM]	IC50 [3] [nM]	IC50 (MDA-MB-361) [nM]	IC50 [4] [nM]	IC50 [5] [nM]	inhibition [6]
OCc1cccc(-c2nc(N3CCOCC3)c3ncn(C4CCN(Cc5ccc(-c6ccncc6)cc5)CC4)c3n2)c1	23	223					
Oc1cncc(-c2nc(N3CCOCC3)c3ncn(C4CCN(Cc5ccc(F)nc5)CC4)c3n2)c1	94	61					
OCc1cccc(-c2nc(N3CCOCC3)c3ncn(C4CCN(c5ccc(F)cc5F)CC4)c3n2)c1	44	640	2050				
CC(=O)N1CCC(n2cnc3c(N4CCOCC4)nc(-c4cccc(CO)c4)nc32)CC1	189	1380					
Oc1cncc(-c2nc(N3CCOCC3)c3ncn(C4CCNCC4)c3n2)c1	14	44					
Oc1cncc(-c2nc(N3CCOCC3)c3ncn(C4CCN(Cc5ccc(Cl)cc5)CC4)c3n2)c1	16	119					
OCc1cccc(-c2nc(N3CCOCC3)c3ncn(C4CCNCC4)c3n2)c1	57	683					
COc1ccc(CN2CCC(n3cnc4c(N5CCOCC5)nc(-c5cccc(O)c5)nc43)CC2)cn1	55	306					
Oc1cccc(-c2nc(N3CCOCC3)c3ncn(C4CCNCC4)c3n2)c1	64	133	950				
Oc1cncc(-c2nc(N3CCOCC3)c3nc[nH]c3n2)c1	11	47					
OCc1cccc(-c2nc(N3CCOCC3)c3ncn(C4CCN(Cc5ccccn5)CC4)c3n2)c1	65	776					
Oc1cccc(-c2nc(N3CCOCC3)c3ncn(C4CCN(Cc5ccc(N6CCOCC6)nc5)CC4)c3n2)c1	40	368	152				
OCc1cccc(-c2nc(N3CCOCC3)c3ncn(C4CCN(Cc5ccccc5F)CC4)c3n2)c1	42	1100					
CN(C)CCCOc1ccc(CN2CCC(n3cnc4c(N5CCOCC5)nc(-c5cccc(CO)c5)nc43)CC2)cc1	16	265		685	512	300	Active
OCc1cccc(-c2nc(N3CCOCC3)c3ncn(C4CCN(Cc5ccc(F)cc5)CC4)c3n2)c1	70	594					
Oc1cccc(-c2nc(N3CCOCC3)c3ncn(C4CCN(Cc5cccnc5)CC4)c3n2)c1	66	583					
Oc1cccc(-c2nc(N3CCOCC3)c3ncn(C4CCN(Cc5cncc(Cl)c5)CC4)c3n2)c1	37	341	200				
Oc1cccc(-c2nc(N3CCOCC3)c3ncn(C4CCN(Cc5ccccc5)CC4)c3n2)c1	75	10000					
Cc1ccc(CN2CCC(n3cnc4c(N5CCOCC5)nc(-c5cncc(O)c5)nc43)CC2)cc1	42	204					
Oc1cccc(-c2nc(N3CCOCC3)c3nc[nH]c3n2)c1	150	2340	1650				
